Results: ChEMBL document CHEMBL2086304, “Synthesis and in vitro antimycobacterial and isocitrate lyase inhibition properties of novel 2-methoxy-2'-hydroxybenzanilides, their thioxo analogues and benzoxazoles” (Eur J Med Chem, 2012)
Converted amounts (≈) assume the structure as drawn.

The molecules below were run on Mycobacterium tuberculosis (assay: Antimycobacterial activity against Mycobacterium tuberculosis 331/88 after 14 days by micromethod). Conditions: 331/88, 336 h.
Format: functional
How it was run: (§1)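 Inocula: M. tuberculosis My 331/88 at 10^-3 dilution, M. avium My 330/88 at 10^-5, M. kansasii My 235/80 and clinical isolate 6509/96 at 10^-4. Compounds added in DMSO at 1000 down to 0.5 (twofold series). Read at 14 and 21 days, plus 7 days for M. kansasii. MIC taken as lowest concentration inhibiting growth.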
Work on `COc1cc(Cl)ccc1-c1nc2ccc(C(F)(F)F)cc2o1` yielded an MIC of 250 µM (≈ 81.9 µg/mL). Work on `COc1ccc(Cl)cc1C(=O)Nc1ccc(C(F)(F)F)cc1OC(=O)c1cc(Cl)ccc1OC` yielded an MIC of 250 µM (≈ 129 µg/mL). `COc1ccc(Cl)cc1-c1nc2cc(Cl)c(Cl)cc2o1` showed an MIC of 125 µM (≈ 41.1 µg/mL). `COc1cc(Cl)ccc1-c1nc2ccc(Br)cc2o1` was tested, and the MIC was 125 µM (≈ 42.3 µg/mL). `COc1ccc(Cl)cc1-c1nc2cc(Cl)ccc2o1` was tested, and the MIC was 125 µM (≈ 36.8 µg/mL). Molecule `COc1cc(Cl)ccc1C(=O)Nc1ccc(C(F)(F)F)cc1OC(=O)c1ccc(Cl)cc1OC` has an MIC of 250 µM (≈ 129 µg/mL).

Each molecule was assayed on Mycobacterium tuberculosis (assay: Antimycobacterial activity against Mycobacterium tuberculosis 331/88 after 21 days by micromethod). Conditions: 331/88, 504 h.
Format: functional
How it was run: as §1
`COc1cc(Cl)ccc1-c1nc2ccc(C(F)(F)F)cc2o1` showed an MIC of 250 µM (≈ 81.9 µg/mL). Work on `COc1ccc(Cl)cc1C(=O)Nc1ccc(C(F)(F)F)cc1OC(=O)c1cc(Cl)ccc1OC` yielded an MIC of 250 µM (≈ 129 µg/mL). With `COc1ccc(Cl)cc1-c1nc2cc(Cl)c(Cl)cc2o1` the MIC was 125 µM (≈ 41.1 µg/mL). With `COc1cc(Cl)ccc1-c1nc2ccc(Br)cc2o1` the MIC was 125 µM (≈ 42.3 µg/mL). `COc1ccc(Cl)cc1-c1nc2cc(Cl)ccc2o1` gave an MIC of 125 µM (≈ 36.8 µg/mL). `COc1cc(Cl)ccc1C(=O)Nc1ccc(C(F)(F)F)cc1OC(=O)c1ccc(Cl)cc1OC` was tested, and the MIC was 250 µM (≈ 129 µg/mL).

Each molecule was assayed on Mycobacterium avium (assay: Antimycobacterial activity against isoniazid resistance Mycobacterium avium 330/88 after 14 days by micromethod). Conditions: 330/88, 336 h.
Format: functional
How it was run: as §1
`COc1cc(Cl)ccc1-c1nc2ccc(C(F)(F)F)cc2o1` was tested, and the MIC was 125 µM (≈ 41 µg/mL). Work on `COc1ccc(Cl)cc1C(=O)Nc1ccc(C(F)(F)F)cc1OC(=O)c1cc(Cl)ccc1OC` yielded an MIC of 62.5 µM (≈ 32.1 µg/mL). `COc1ccc(Cl)cc1-c1nc2cc(Cl)c(Cl)cc2o1` gave an MIC of 125 µM (≈ 41.1 µg/mL). In the case of `COc1cc(Cl)ccc1-c1nc2ccc(Br)cc2o1`, the MIC was 125 µM (≈ 42.3 µg/mL). In the case of `COc1ccc(Cl)cc1-c1nc2cc(Cl)ccc2o1`, the MIC was 250 µM (≈ 73.5 µg/mL). In the case of `COc1cc(Cl)ccc1C(=O)Nc1ccc(C(F)(F)F)cc1OC(=O)c1ccc(Cl)cc1OC`, the MIC was 62.5 µM (≈ 32.1 µg/mL).

These molecules were tested on Mycobacterium avium (assay: Antimycobacterial activity against isoniazid resistance Mycobacterium avium 330/88 after 21 days by micromethod). Conditions: 330/88, 504 h.
Format: functional
How it was run: as §1
`COc1cc(Cl)ccc1-c1nc2ccc(C(F)(F)F)cc2o1` gave an MIC of 125 µM (≈ 41 µg/mL). `COc1ccc(Cl)cc1C(=O)Nc1ccc(C(F)(F)F)cc1OC(=O)c1cc(Cl)ccc1OC` gave an MIC of 62.5 µM (≈ 32.1 µg/mL). For `COc1ccc(Cl)cc1-c1nc2cc(Cl)c(Cl)cc2o1`, the MIC was 125 µM (≈ 41.1 µg/mL). `COc1cc(Cl)ccc1-c1nc2ccc(Br)cc2o1` was tested, and the MIC was 125 µM (≈ 42.3 µg/mL). In the case of `COc1ccc(Cl)cc1-c1nc2cc(Cl)ccc2o1`, the MIC was 250 µM (≈ 73.5 µg/mL). `COc1cc(Cl)ccc1C(=O)Nc1ccc(C(F)(F)F)cc1OC(=O)c1ccc(Cl)cc1OC` showed an MIC of 62.5 µM (≈ 32.1 µg/mL).

Each molecule was assayed on Mycobacterium kansasii (assay: Antimycobacterial activity against Mycobacterium kansasii 6509/96 clinical isolate after 7 days by micromethod). Conditions: 6509/96, 168 h.
Format: functional
How it was run: as §1
Work on `COc1cc(Cl)ccc1-c1nc2ccc(C(F)(F)F)cc2o1` yielded an MIC of 250 µM (≈ 81.9 µg/mL). `COc1ccc(Cl)cc1C(=O)Nc1ccc(C(F)(F)F)cc1OC(=O)c1cc(Cl)ccc1OC` gave an MIC of 8 µM (≈ 4.11 µg/mL). In the case of `COc1ccc(Cl)cc1-c1nc2cc(Cl)c(Cl)cc2o1`, the MIC was 125 µM (≈ 41.1 µg/mL). `COc1cc(Cl)ccc1-c1nc2ccc(Br)cc2o1` was tested, and the MIC was 125 µM (≈ 42.3 µg/mL). `COc1ccc(Cl)cc1-c1nc2cc(Cl)ccc2o1` showed an MIC of 250 µM (≈ 73.5 µg/mL). Work on `COc1cc(Cl)ccc1C(=O)Nc1ccc(C(F)(F)F)cc1OC(=O)c1ccc(Cl)cc1OC` yielded an MIC of 250 µM (≈ 129 µg/mL).

These molecules were tested on Mycobacterium kansasii (assay: Antimycobacterial activity against isoniazid resistance Mycobacterium kansasii 225/80 after 7 days by micromethod). Conditions: 225/80, 168 h.
Format: functional
For `COc1ccc(Cl)cc1-c1nc2cc(Cl)c(Cl)cc2o1`, the MIC was 125 µM (≈ 41.1 µg/mL). Work on `COc1cc(Cl)ccc1-c1nc2ccc(Br)cc2o1` yielded an MIC of 125 µM (≈ 42.3 µg/mL). Molecule `COc1ccc(Cl)cc1-c1nc2cc(Cl)ccc2o1` has an MIC of 250 µM (≈ 73.5 µg/mL).

These molecules were tested on Mycobacterium kansasii (assay: Antimycobacterial activity against isoniazid resistance Mycobacterium kansasii 225/80 after 14 days by micromethod). Conditions: 225/80, 336 h.
Format: functional
For `COc1cc(Cl)ccc1-c1nc2ccc(C(F)(F)F)cc2o1`, the MIC was 250 µM (≈ 81.9 µg/mL). Work on `COc1ccc(Cl)cc1C(=O)Nc1ccc(C(F)(F)F)cc1OC(=O)c1cc(Cl)ccc1OC` yielded an MIC of 8 µM (≈ 4.11 µg/mL). In the case of `COc1ccc(Cl)cc1-c1nc2cc(Cl)c(Cl)cc2o1`, the MIC was 125 µM (≈ 41.1 µg/mL). `COc1cc(Cl)ccc1-c1nc2ccc(Br)cc2o1` showed an MIC of 125 µM (≈ 42.3 µg/mL). In the case of `COc1ccc(Cl)cc1-c1nc2cc(Cl)ccc2o1`, the MIC was 250 µM (≈ 73.5 µg/mL). In the case of `COc1cc(Cl)ccc1C(=O)Nc1ccc(C(F)(F)F)cc1OC(=O)c1ccc(Cl)cc1OC`, the MIC was 250 µM (≈ 129 µg/mL).

The molecules below were run on Mycobacterium kansasii (assay: Antimycobacterial activity against isoniazid resistance Mycobacterium kansasii 225/80 after 21 days by micromethod). Conditions: 225/80, 504 h.
Format: functional
`COc1cc(Cl)ccc1-c1nc2ccc(C(F)(F)F)cc2o1` gave an MIC of 250 µM (≈ 81.9 µg/mL). Molecule `COc1ccc(Cl)cc1C(=O)Nc1ccc(C(F)(F)F)cc1OC(=O)c1cc(Cl)ccc1OC` has an MIC of 16 µM (≈ 8.23 µg/mL). Work on `COc1ccc(Cl)cc1-c1nc2cc(Cl)c(Cl)cc2o1` yielded an MIC of 125 µM (≈ 41.1 µg/mL). With `COc1cc(Cl)ccc1-c1nc2ccc(Br)cc2o1` the MIC was 125 µM (≈ 42.3 µg/mL). Work on `COc1ccc(Cl)cc1-c1nc2cc(Cl)ccc2o1` yielded an MIC of 250 µM (≈ 73.5 µg/mL). For `COc1cc(Cl)ccc1C(=O)Nc1ccc(C(F)(F)F)cc1OC(=O)c1ccc(Cl)cc1OC`, the MIC was 250 µM (≈ 129 µg/mL).

What follows are molecules tested on Mycobacterium kansasii (assay: Antimycobacterial activity against Mycobacterium kansasii 6509/96 clinical isolate after 14 days by micromethod). Conditions: 6509/96, 336 h.
Format: functional
How it was run: as §1
With `COc1cc(Cl)ccc1-c1nc2ccc(C(F)(F)F)cc2o1` the MIC was 250 µM (≈ 81.9 µg/mL). `COc1ccc(Cl)cc1C(=O)Nc1ccc(C(F)(F)F)cc1OC(=O)c1cc(Cl)ccc1OC` showed an MIC of 8 µM (≈ 4.11 µg/mL). Molecule `COc1ccc(Cl)cc1-c1nc2cc(Cl)c(Cl)cc2o1` has an MIC of 125 µM (≈ 41.1 µg/mL). `COc1cc(Cl)ccc1-c1nc2ccc(Br)cc2o1` was tested, and the MIC was 125 µM (≈ 42.3 µg/mL). Work on `COc1ccc(Cl)cc1-c1nc2cc(Cl)ccc2o1` yielded an MIC of 250 µM (≈ 73.5 µg/mL). Work on `COc1cc(Cl)ccc1C(=O)Nc1ccc(C(F)(F)F)cc1OC(=O)c1ccc(Cl)cc1OC` yielded an MIC of 250 µM (≈ 129 µg/mL).

These molecules were tested on Mycobacterium kansasii (assay: Antimycobacterial activity against Mycobacterium kansasii 6509/96 clinical isolate after 21 days by micromethod). Conditions: 6509/96, 504 h.
Format: functional
How it was run: as §1
`COc1cc(Cl)ccc1-c1nc2ccc(C(F)(F)F)cc2o1` showed an MIC of 250 µM (≈ 81.9 µg/mL). With `COc1ccc(Cl)cc1C(=O)Nc1ccc(C(F)(F)F)cc1OC(=O)c1cc(Cl)ccc1OC` the MIC was 8 µM (≈ 4.11 µg/mL). `COc1ccc(Cl)cc1-c1nc2cc(Cl)c(Cl)cc2o1` was tested, and the MIC was 125 µM (≈ 41.1 µg/mL). `COc1cc(Cl)ccc1-c1nc2ccc(Br)cc2o1` gave an MIC of 125 µM (≈ 42.3 µg/mL). `COc1ccc(Cl)cc1-c1nc2cc(Cl)ccc2o1` showed an MIC of 250 µM (≈ 73.5 µg/mL). In the case of `COc1cc(Cl)ccc1C(=O)Nc1ccc(C(F)(F)F)cc1OC(=O)c1ccc(Cl)cc1OC`, the MIC was 250 µM (≈ 129 µg/mL).

The molecules below were run against T1, Isocitrate lyase (Mycobacterium tuberculosis) (UniProt P9WKK7) (assay: Inhibition of Mycobacterium tuberculosis H37Rv isocitrate lyase expressed in Escherichia coli HB101 at 10 umol/L). Conditions: not given.
T1 sequence (whole entry): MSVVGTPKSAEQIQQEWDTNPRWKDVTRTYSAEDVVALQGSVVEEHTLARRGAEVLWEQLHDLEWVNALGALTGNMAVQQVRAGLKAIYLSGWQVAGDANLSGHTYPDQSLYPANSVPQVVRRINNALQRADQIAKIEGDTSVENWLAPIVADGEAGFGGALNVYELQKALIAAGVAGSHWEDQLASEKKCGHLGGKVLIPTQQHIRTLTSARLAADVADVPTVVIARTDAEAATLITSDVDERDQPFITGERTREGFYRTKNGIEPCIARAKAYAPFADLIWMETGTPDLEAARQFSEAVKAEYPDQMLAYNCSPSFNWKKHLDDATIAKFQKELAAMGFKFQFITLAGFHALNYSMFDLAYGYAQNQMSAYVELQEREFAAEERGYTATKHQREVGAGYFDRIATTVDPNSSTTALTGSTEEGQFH
How it was run: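 Isocitrate lyase assayed per Dixon–Kornberg in 96-well format. Buffer: 50 mmol/L KH2PO4, 4 mmol/L MgCl2, 4 mmol/L phenylhydrazine, 12 mmol/L cysteine, pH 7.0. Glyoxylate phenylhydrazone read at 324 nm. Compounds added in DMSO, with DMSO-alone inhibition subtracted.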
For `COc1cc(Cl)ccc1-c1nc2ccc(C(F)(F)F)cc2o1`, the inhibition was 0%. With `COc1ccc(Cl)cc1C(=O)Nc1ccc(C(F)(F)F)cc1OC(=O)c1cc(Cl)ccc1OC` the inhibition was 9%. Work on `COc1ccc(Cl)cc1-c1nc2cc(Cl)c(Cl)cc2o1` yielded an inhibition of 4%. With `COc1cc(Cl)ccc1-c1nc2ccc(Br)cc2o1` the inhibition was 0%. For `COc1ccc(Cl)cc1-c1nc2cc(Cl)ccc2o1`, the inhibition was 0%. `COc1cc(Cl)ccc1C(=O)Nc1ccc(C(F)(F)F)cc1OC(=O)c1ccc(Cl)cc1OC` showed an inhibition of 8%.
